# Screening results as filed in PubChem.
# Shown are actives, neighbours in structure and some others; about 2.4% of the full set was active somewhere.
# aDG glyco act = alpha-DG glycosylation activation; Pro5-aDG cells, alpha-DG glycosylation AlphaScreen (IIH6); 0% Pro5, 100% B10-LARGE cell signal; activation, % at 10 µM; hit rate 0.22% among 360,000; AID 624168;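 active = activation of at least 8% versus controls, or a plate z-score of at least 8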;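 note: Pro5 are CHO cells carrying HIG-tagged alpha-DG that lacks glycosylation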
# NR2E3 ag-1 = NR2E3 (human) agonism. Q9Y5X4. GST-NR2E3/biotin-RetCOR TR-FRET, 1536-well. inhibition of corepressor binding, % at 4.78 µM. hit rate 0.12% among 320,000. AID 2300;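 active = percent inhibition above the cutoff of mean plus 3 SD of all tested compounds, set per screening campaign, cut at about 20% in these data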
# Target sequence (Q9Y5X4 whole entry, looked up): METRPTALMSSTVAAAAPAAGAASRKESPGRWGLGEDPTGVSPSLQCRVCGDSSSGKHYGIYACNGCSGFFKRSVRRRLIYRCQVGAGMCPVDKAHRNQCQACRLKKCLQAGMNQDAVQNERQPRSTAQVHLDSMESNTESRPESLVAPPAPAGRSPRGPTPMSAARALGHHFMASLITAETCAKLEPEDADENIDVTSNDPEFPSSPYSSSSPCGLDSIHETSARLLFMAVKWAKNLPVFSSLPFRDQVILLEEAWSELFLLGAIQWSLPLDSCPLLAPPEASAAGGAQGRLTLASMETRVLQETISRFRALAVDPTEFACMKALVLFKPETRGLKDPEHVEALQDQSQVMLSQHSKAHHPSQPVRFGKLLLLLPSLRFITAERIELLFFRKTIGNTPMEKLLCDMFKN
#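 Material: NR2E3–RetCOR corepressor complex | Quantity: 1.35 nM GST-tagged NR2E3 final | Schedule: 5 h at 4 °C | Replication: Singlicate compound wells | Reagent: RetCOR corepressor, biotinylated, 7 nM | Controls: Biotin wells as high control, 0.6% DMSO wells as low control | Signal: TR-FRET, Eu(K)-anti-GST donor, streptavidin-D2 acceptor, ex 340, em 617/671 nm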
# 697 NFkB inh = inhibitors of the PMA/ionomycin-induced NF-kB reporter in 697 B cells. 697 B-cell NF-kB luciferase reporter, 16 h. inhibition, % at 4 µM. hit rate 0.33% among 330,000. AID 435022; in the data active = inhibition above about 35%
# NR2E3 ag-2 = agonists of human NR2E3 nuclear receptor; inhibition of corepressor binding, % at 3.98 µM; CHO-S Gal4-NCOR/VP16-NR2E3 two-hybrid, luciferase; AID 602229; hit rate 0.35% among 360,000; Q9Y5X4;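 active = inhibition above the mean of all tested compounds plus 3 SD, cut at about 70% in these data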;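 note: higher means lower luciferase signal from less NR2E3 corepressor binding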
# MPTP block = permeability transition pore inhibition; isolated mouse mitochondria, Ca2+ swelling absorbance, 30 min; inhibition, % at 10 µM; hit rate 1.4% among 360,000; AID 602449;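 active = inhibition of 50% or more, scaled per plate between neutral and stimulator controls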
# Jurkat NFkB inh = inhibitors of the PMA/ionomycin-induced NF-kB reporter in Jurkat cells | PMA/ionomycin-induced NF-kB luciferase reporter, luminescence | inhibition, % at 4 µM | hit rate 0.53% among 330,000; in the data active = inhibition above about 50%
# MPTP counter = mitochondrial membrane potential, counter-screen; shares compounds with MPTP block; isolated mitochondria, Rhodamine 123 fluorescence; inhibition, % at 10 µM; hit rate 78% among 5,000; AID 624504; in the data active = inhibition above about 22%
# MPTP abs DR = MPTP inhibition, dose response swelling confirmation; hit rate 58% among 780; IC50, µM; shares compounds with MPTP block; isolated mitochondria swelling, absorbance; in the data active = IC50 below about 20 µM
# MPTP counter DR = MPTP inhibitor counter-screen activity, dose response; isolated mitochondria counterscreen, fluorescence read-out; shares compounds with MPTP block; IC50, µM; AID 651564; hit rate 49% among 780; in the data active = IC50 below about 80 µM
# Numbers stand for hits; n = inactive; x = no result given.
SMILES,aDG glyco act,NR2E3 ag-1,697 NFkB inh,NR2E3 ag-2,MPTP block,Jurkat NFkB inh,MPTP counter,others
O=C(c1ccc2c(=O)n(C3CCCC3)c(=S)[nH]c2c1)N1CCCCCC1,n,n,n,n,89,n,79,
COc1ccc(Cn2c(C)c(C)c(C#N)c2NC(=O)Nc2cccc(Cl)c2)cc1,n,n,n,n,74,n,70,
Cc1ccc(NC(=O)c2c(C)noc2-c2snnc2C)cc1,n,n,n,n,n,n,x,
O=C(NCc1ccncc1)Nc1cccc([N+](=O)[O-])c1,n,n,n,n,91.1,n,73.2,
COc1ccc2cc1Oc1ccc(cc1)CC1c3c(cc(OC)c4c3Oc3cc5c(cc3O4)CCNC5C2)CCN1C (stereo unspecified),n,n,n,n,78,n,n,
COc1ccccc1/C=N/NC(=O)c1ccc(Cn2nc([N+](=O)[O-])cc2C)cc1,n,n,n,n,65,n,n,MPTP abs DR=n;MPTP counter DR=n
CCC(C)c1ccccc1NC(=O)COC(=O)c1ccc2[nH]c3c(c2c1)CCCC3 (stereo unspecified),n,n,n,n,82.9,n,72.7,
Nc1nonc1N/N=C/c1c(O)ccc2ccccc12,n,n,n,n,55.5,n,73.8,
O=C(Nc1ccc(Cl)c(Cl)c1)Nc1nc(-c2ccccc2)cs1,n,n,n,n,74,n,73,
Cc1cc2c(NC(=O)Nc3ccc(C(F)(F)F)cc3)cccc2nn1,n,n,n,n,86,n,85,
CC1(C(=O)NC2CCCCCCC2)CCC(=O)N1Cc1cccs1 (stereo unspecified),n,n,n,n,n,n,x,
CC(C)[C@@H](C(=O)N[C@@H](CCc1ccc(O)cc1)C(=O)O)N(C)C(=O)[C@H](CO)NC(=O)[C@@H](O)[C@H](N)CCCCCCCCl,n,x,x,n,n,x,x,
O=C(/C=C/c1ccc(Br)cc1)NC(=O)c1ccccc1O,n,n,n,n,102,n,88,
COc1ccc2sc(N(CCCN(C)C)C(=O)c3ccc(S(=O)(=O)N(C)Cc4ccccc4)cc3)nc2c1,n,n,n,n,78,n,n,MPTP abs DR=8.1
CCCc1cc(C(=O)NC2CCCN(Cc3ccccc3F)C2)no1 (stereo unspecified),n,n,n,n,n,n,x,
O=C(C(=O)N1CCN(CCN2CCOCC2)CC1)c1ccccc1,n,x,x,x,n,x,x,
CN(C)c1ccc(NC(=O)Nc2ccc3snnc3c2)cc1,n,n,n,n,n,n,x,
CC(=O)Nc1ccc(NC(=O)c2cc(C)nn2-c2ccccc2)cc1,n,n,n,n,n,n,x,
COc1ccc(CCc2ccc3ccccc3n2)cc1,n,x,x,n,n,x,x,
CCCc1cc(=O)oc2cc(C)cc(OC(=O)c3ccco3)c12,n,n,n,n,83.9,n,88.4,
Cc1ccc(-n2[nH]c(C)c(/C=N/Nc3ccc([N+](=O)[O-])cc3[N+](=O)[O-])c2=O)cc1,n,n,n,n,112,n,69,
CC1(C(=O)NS(=O)(=O)c2cccc(OC(F)F)c2)CCN1C(=O)Cc1ccsc1 (stereo unspecified),n,x,x,n,n,x,x,
COc1ccc(CC(=O)Nc2nnc(C(C)C)s2)cc1OC,n,n,n,n,n,n,x,
CC1CC(C)CN(Cc2nc(N)nc(Nc3ccccc3)n2)C1 (stereo unspecified),n,n,n,n,n,n,x,
CC(=O)c1ccc(OC(C)c2nc3ccccc3s2)cc1 (stereo unspecified),n,n,n,n,n,n,x,
CCCCn1c(NC(C)=O)c(C#N)c2nc3ccccc3nc21,n,n,n,n,n,n,x,
CCCCCCC(C)NC(=S)Nc1cc(S(=O)(=O)N(C)C)ccc1C (stereo unspecified),n,n,n,n,64,n,79,
